The values that follow come from ChEMBL document CHEMBL1137418, “Neurosteroid analogues. 11. Alternative ring system scaffolds: gamma-aminobutyric acid receptor modulation and anesthetic actions of benz[f]indenes” (J Med Chem, 2006).

SMILES strings stand for the structures. pIC50: −log10 of the molar value. Active and inactive are the calls of the source. No cut-off for these calls is given here.

Assay [1] addresses GABA-A receptor; anion channel. Briefly: Displacement of [35S]TBPS from GABA-A receptor in rat brain membrane. The assay is classed as cell membranes. Put shortly: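 Rat brain membranes were used to measure noncompetitive displacement of [35S]-TBPS from the picrotoxin site of GABAA receptors. Hill slopes were also derived. Results come from duplicate experiments run in triplicate, with error as SEM.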

Assay [2] is filed under the species Xenopus laevis. Briefly: Loss of swimming reflex in Xenopus laevis tadpole. The assay is classed as functional. Put shortly:
(§1)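 Xenopus tadpoles were scored for loss of righting response and, separately, loss of swimming response. N = 10 animals were tested at each of five or more concentrations, and error is given as SEM.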

The species entered for assay [3] is Xenopus laevis. Put plainly: Loss of righting reflex in Xenopus laevis tadpole. It is filed as functional. In outline:
as §1

Assay [4] deals with T1, GABA-A receptor; alpha-1/beta-2/gamma-2 (Rattus norvegicus) (UniProt P18508+P62813+P63138). Briefly: Activity at rat GABA-Aalpha1 receptor plus beta2gamma2L expressed in Xenopus laevis oocyte assessed as ratio of GABA-mediated current in presence to absence of compound at 1 uM. It is filed as functional.
Assay [5] has as its target T1, GABA-A receptor; alpha-1/beta-2/gamma-2 (Rattus norvegicus). Briefly: Activity at rat GABA-Aalpha1 receptor plus beta-2-gamma-2L expressed in Xenopus laevis oocyte assessed as ratio of GABA-mediated current in presence to absence of compound at 10 uM. It is filed as functional.
Assay [6] has the same target. Put plainly: Activity at rat GABA-Aalpha1 receptor plus beta-2-gamma-2L expressed in Xenopus laevis oocyte assessed as ratio of GABA-mediated current in presence to absence of compound at 0.1 uM. It is filed as functional.
For assay [7] the target is unchanged. Briefly: Activity at rat GABA-Aalpha1 receptor plus beta-2-gamma-2L expressed in Xenopus laevis oocyte assessed as ratio of current evoked by compound alone in absence of GABA to current evoked by 2 uM GABA at 10 uM.
For assay [8], the species on record is Xenopus laevis. Put plainly: Loss of swimming reflex in Xenopus laevis tadpole at 10 uM. The assay is classed as functional, organism-based.
For assay [9], the species on record is Xenopus laevis. Put plainly: Loss of righting reflex in Xenopus laevis tadpole at 10 uM. It is filed as functional, organism-based.

For the compound `C[C@]12C[C@H]3CC[C@H](CCO)CC3C[C@@H]1CC[C@@H]2C#N` (single isomer, unassigned; 2d) [listing 1 of 2 here], the pIC50 (in general, the IC50 on a negative log10 scale, so that one unit is a factor of ten) in assay [1] is 5.72. Also, the ED50 in the assay listed under Xenopus laevis [2] stood at 17.3 µM; in the assay filed under Xenopus laevis [3] it was 5.12 µM.
The compound `C[C@]12C[C@H]3CC[C@@H](CCO)CC3C[C@@H]1CC[C@@H]2C#N` (single isomer, unassigned; 2c) [listing 1 of 2 here] gave a pIC50 in assay [1] of 5.70. Moreover, the ED50 in the assay filed under Xenopus laevis [3] stood at 3 µM.
Turning to `C[C@]12C[C@H]3CC[C@H](CCO)CC3C[C@@H]1CC[C@@H]2C#N` (single isomer, unassigned; 2d) [listing 2 of 2 here], the Ratio in [4] was determined as 1.03; in assay [5], 2.17; in assay [6], 0.98; in [7], 0.01.
For `CC(=O)[C@H]1CC[C@H]2CC3C[C@H](CCO)CC[C@@H]3C[C@@]21C` (single isomer, unassigned), the result in the assay filed under Xenopus laevis [8] was inactive. In the assay listed under Xenopus laevis [3], the ED50 is greater than 10 µM.
In the case of `C[C@]12CC[C@@H]3C[C@H](CCO)CC[C@H]3[C@@H]1CC[C@@H]2C#N`, the pIC50 in [1] is 6.24. In addition, the ED50 turned out to be 5.5 µM in the assay filed under Xenopus laevis [2] and 0.79 µM in the assay filed under Xenopus laevis [3]. Besides, the Ratio turned out to be 2.33 in [4], 12.2 in [5], 1.29 in assay [6] and 0.54 in [7].
In turn, `C[C@]12CC[C@@H](O)C[C@@H]1CC[C@@H]1[C@@H]2CC[C@]2(C)[C@@H](C#N)CC[C@@H]12` gave a pIC50 in assay [1] of 7.30. Further, the ED50 came to 0.71 µM in the assay filed under Xenopus laevis [2] and 0.07 µM in the assay listed under Xenopus laevis [3]. In addition, the Ratio came out at 5.65 in assay [4], 8.28 in assay [5], 1.44 in [6] and 0.66 in assay [7].
With `C[C@]12C[C@H]3CC[C@H](CCO)CC3C[C@@H]1CCC2=O` (single isomer, unassigned; 1a) [listing 1 of 2 here], in the assay listed under Xenopus laevis [8], the outcome was inactive. Further, the Ratio in assay [4] was 1; in assay [5] it was 2.42; in assay [6] it was 1; in [7], -0.02.
In the case of `C[C@]12C[C@H]3CC[C@@H](CCO)CC3C[C@@H]1CCC2=O` (single isomer, unassigned; 1b) [listing 1 of 2 here], the outcome in the assay filed under Xenopus laevis [8] and in the assay listed under Xenopus laevis [9] was inactive. The Ratio in assay [4] was 1.08; in assay [5], 3.54; in assay [6], 0.9; in assay [7], -0.02.
`C[C@]12CC[C@@H](O)C[C@H]1CC[C@@H]1[C@@H]2CC[C@]2(C)[C@@H](C#N)CC[C@@H]12` gave a pIC50 in assay [1] of 7.14. In addition, the ED50 was determined as 0.36 µM in the assay listed under Xenopus laevis [2] and 0.08 µM in the assay listed under Xenopus laevis [3]. In addition, the Ratio in [4] is 10.4; in [5] it was 20.6; in assay [6], 2.02; in [7], 0.09.
`CC(=O)[C@H]1CC[C@H]2CC3C[C@@H](CCO)CC[C@@H]3C[C@@]21C` (single isomer, unassigned) had a pIC50 in [1] of 5.69. Further, the results for the ED50 in the assay listed under Xenopus laevis [2] and in the assay listed under Xenopus laevis [3] were 17.3 µM and 6.63 µM, respectively.
`C[C@]12C[C@H]3CC[C@H](CCO)CC3C[C@@H]1CCC2=O` (single isomer, unassigned; 1a) [listing 2 of 2 here]: the pIC50 in assay [1] was 5.30. This compound also came in with an ED50 in the assay listed under Xenopus laevis [3] of 4.01 µM.
As to `C[C@]12C[C@H]3CC[C@@H](CCO)CC3C[C@@H]1CC[C@@H]2C#N` (single isomer, unassigned; 2c) [listing 2 of 2 here], the outcome in the assay filed under Xenopus laevis [8] was inactive. Also, the Ratio was 1.14 in [4], 3.23 in assay [5], 1.01 in assay [6] and -0.01 in assay [7].
`C[C@]12C[C@H]3CC[C@@H](CCO)CC3C[C@@H]1CCC2=O` (single isomer, unassigned; 1c) gave a pIC50 in assay [1] of less than 4.52.
`C[C@]12C[C@H]3CC[C@@H](CCO)CC3C[C@@H]1CCC2=O` (single isomer, unassigned; 1b) [listing 2 of 2 here] showed a pIC50 in [1] of 5.41.
In assay [1], `C[C@]12CC[C@@H]3C[C@@H](CCO)CC[C@H]3[C@@H]1CC[C@@H]2C#N` gave a pIC50 of 6.89. The ED50 was 1.73 µM in the assay listed under Xenopus laevis [2] and 0.14 µM in the assay filed under Xenopus laevis [3]. The Ratio in assay [4] was found to be 3.65; in assay [5], 7.42; in assay [6], 1.45; in [7], 0.01.
The compound `C[C@]12C[C@H]3CC[C@@H](CCO)CC3C[C@@H]1CC[C@@H]2C#N` (single isomer, unassigned; 2b) [listing 1 of 2 here] had a pIC50 in assay [1] of 6.28. For the same compound, the ED50 in the assay filed under Xenopus laevis [2] was 5.48 µM; in the assay filed under Xenopus laevis [3], 2.88 µM.
`CC(=O)[C@H]1CC[C@H]2[C@@H]3CC[C@@H]4C[C@H](O)CC[C@]4(C)[C@H]3CC[C@]12C` [ELTANOLONE]: the ED50 was found to be 0.3 µM in the assay listed under Xenopus laevis [2] and 0.06 µM in the assay listed under Xenopus laevis [3]. Moreover, the Ratio stood at 2.82 in [4], 9.77 in assay [5], 1.2 in [6] and 0.06 in assay [7].
On to `CC(=O)[C@H]1CC[C@H]2[C@@H]3CC[C@H]4C[C@H](O)CC[C@]4(C)[C@H]3CC[C@]12C` [BREXANOLONE], for which the ED50 came out at 5.5 µM in the assay filed under Xenopus laevis [2] and 0.42 µM in the assay listed under Xenopus laevis [3]. The Ratio in assay [4] was determined as 3.89; in assay [5], 9.65; in assay [6] it was 1.26; in [7], 0.37.
In the case of `CC(=O)[C@H]1CC[C@H]2[C@@H]3CC[C@@H](CCO)C[C@H]3CC[C@]12C`, the pIC50 in assay [1] was 5.93. In addition, the ED50 in the assay listed under Xenopus laevis [2] amounted to 3.15 µM; in the assay listed under Xenopus laevis [3] it was 1.09 µM. The Ratio in assay [4] came out at 0.96; in [5] it was 3.63; in [6], 0.91; in assay [7] it was 0.14.
For `C[C@]12C[C@H]3CC[C@H](CCO)CC3C[C@@H]1CCC2=O` (single isomer, unassigned; 1d) [listing 1 of 2 here], the result in the assay filed under Xenopus laevis [8] was inactive. The Ratio is 1.04 in assay [4], 1.21 in [5], 1.02 in assay [6] and -0.05 in assay [7].
In the case of `C[C@]12C[C@H]3CC[C@H](CCO)CC3C[C@@H]1CC[C@@H]2C#N` (single isomer, unassigned; 2a) [listing 1 of 2 here], the Ratio in assay [4] was 1.29; in assay [5], 3.9; in assay [6], 1.02; in [7], 0.
For the compound `C[C@]12CC[C@@H]3C[C@H](CCO)CC[C@H]3[C@@H]1CCC2=O`, in assay [1], the pIC50 was 5.38. For the same compound, in the assay filed under Xenopus laevis [8], the outcome was inactive. Besides, the Ratio in assay [4] amounted to 1.03; in assay [5], 1.05; in assay [6], 0.99; in assay [7] it was 0.03. Besides, in the assay filed under Xenopus laevis [3], the ED50 came out at 16.4 µM.
Consider `C[C@]12C[C@H]3CC[C@@H](CCO)CC3C[C@@H]1CC[C@@H]2C#N` (single isomer, unassigned; 2b) [listing 2 of 2 here], for which the Ratio is 2.11 in assay [4], 7.21 in assay [5], 1.02 in assay [6] and 0.01 in [7].
With `C[C@]12CC[C@@H](O)C[C@@H]1CC[C@@H]1[C@@H]2CC[C@]2(C)C(=O)CC[C@@H]12` [ANDROSTERONE], in [1], the pIC50 was 6.39. Further, the outcome in the assay listed under Xenopus laevis [8] was inactive. Also, the Ratio in assay [4] was found to be 1.41; in assay [5], 5.44; in assay [6], 0.97; in [7] it was 0.02. The same compound gave an ED50 in the assay listed under Xenopus laevis [3] of 3.38 µM.
As for `C[C@]12CC[C@@H](O)C[C@H]1CC[C@@H]1[C@@H]2CC[C@]2(C)C(=O)CC[C@@H]12` [ETIOCHOLANOLONE], in assay [1], the pIC50 was 5.38. For the same compound, the result in the assay filed under Xenopus laevis [8] was inactive. Further, the Ratio is 0.87 in assay [4], 1.39 in assay [5], 0.89 in assay [6] and 0 in assay [7]. Besides, in the assay filed under Xenopus laevis [3], the ED50 was greater than 10 µM.
For the compound `C[C@]12CC[C@@H]3C[C@@H](CCO)CC[C@H]3[C@@H]1CCC2=O`, in [1], the pIC50 is 5.27. Besides, the outcome in the assay listed under Xenopus laevis [8] was inactive. Moreover, the Ratio in assay [4] is 1.22; in [5], 2.11; in assay [6], 0.95; in assay [7], -0.16. The ED50 in the assay filed under Xenopus laevis [3] worked out at 8.1 µM.
`C[C@]12C[C@H]3CC[C@H](CCO)CC3C[C@@H]1CCC2=O` (single isomer, unassigned; 1d) [listing 2 of 2 here]: the pIC50 in [1] is less than 5.00. In the assay listed under Xenopus laevis [3], this compound displayed an ED50 of 10 µM.
In assay [1], `C[C@]12C[C@H]3CC[C@H](CCO)CC3C[C@@H]1CC[C@@H]2C#N` (single isomer, unassigned; 2a) [listing 2 of 2 here] showed a pIC50 of 5.91. For the same compound, the ED50 in the assay filed under Xenopus laevis [2] was determined as 17.3 µM; in the assay filed under Xenopus laevis [3], 4.78 µM.
Regarding `CC(=O)[C@H]1CC[C@H]2[C@@H]3CC[C@H](CCO)C[C@H]3CC[C@]12C`, in [1], the pIC50 is 6.89. For the same compound, the figures for the ED50 in the assay filed under Xenopus laevis [2] and in the assay listed under Xenopus laevis [3] were 2.84 µM and 1.04 µM, respectively. Also, the Ratio in assay [4] worked out at 3.79; in assay [5], 9.35; in assay [6], 1.27; in [7] it was 0.13.
